Activity calls are given as the source filed them. The rule behind the calls is not given here.
Tests used:
[1] = test system: Mus musculus; experiment: Analgesic activity in C57BL6 mouse assessed as increase in thermal stimulus-induced paw withdrawal latency at 48 umol/kg, iv measured after 30 mins by plantar test; type: functional, organism-based
Summary of the method: (§1)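 Heat-induced paw withdrawal (plantar test) after intravenous dosing. Readings taken over a time course to 120 min post-injection and expressed as % maximal possible effect (%MPE). n=6–8 animals per group, with morphine-treated animals as comparator and significance testing versus morphine.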

[2] = test system: Rattus norvegicus; experiment: Analgesic activity in Wistar rat assessed as increase in thermal stimulus-induced tail-flick latency at 12 nmol/kg administered intrathecally measured up to 60 mins; type: functional
Summary of the method: (§2)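 Intrathecal injection followed by tail-flick testing at 5 to 120 min post-injection. Responses expressed as % maximal possible effect (%MPE). Doses given in nmol/kg. n=6–8 animals per group, with a morphine group and statistics versus morphine.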

[3] = biological target: T1, Mu-type opioid receptor (Rattus norvegicus, UniProt P33535); experiment: Displacement of [3H]DAMGO from MOR in Sprague-Dawley rat brain homogenate measured after 180 mins by scintillation counting analysis; type: tissue-based
T1 sequence (P33535 whole entry): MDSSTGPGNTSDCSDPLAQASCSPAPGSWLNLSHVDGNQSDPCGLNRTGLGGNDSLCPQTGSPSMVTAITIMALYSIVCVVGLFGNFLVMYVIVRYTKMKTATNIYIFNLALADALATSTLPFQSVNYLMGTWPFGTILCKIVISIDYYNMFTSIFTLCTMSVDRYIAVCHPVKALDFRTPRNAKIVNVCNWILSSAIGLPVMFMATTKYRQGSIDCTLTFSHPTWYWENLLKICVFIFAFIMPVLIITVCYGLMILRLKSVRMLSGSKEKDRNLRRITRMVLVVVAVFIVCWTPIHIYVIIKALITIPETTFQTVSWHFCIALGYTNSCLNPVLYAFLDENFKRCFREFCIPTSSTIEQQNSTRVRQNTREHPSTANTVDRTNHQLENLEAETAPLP

[4] = biological target: T2, Delta-type opioid receptor (Rattus norvegicus, UniProt P33533); experiment: Displacement of [3H]DELT2 from DOR in Sprague-Dawley rat brain homogenate measured after 180 mins by scintillation counting analysis; type: tissue-based
T2 sequence (P33533 whole entry): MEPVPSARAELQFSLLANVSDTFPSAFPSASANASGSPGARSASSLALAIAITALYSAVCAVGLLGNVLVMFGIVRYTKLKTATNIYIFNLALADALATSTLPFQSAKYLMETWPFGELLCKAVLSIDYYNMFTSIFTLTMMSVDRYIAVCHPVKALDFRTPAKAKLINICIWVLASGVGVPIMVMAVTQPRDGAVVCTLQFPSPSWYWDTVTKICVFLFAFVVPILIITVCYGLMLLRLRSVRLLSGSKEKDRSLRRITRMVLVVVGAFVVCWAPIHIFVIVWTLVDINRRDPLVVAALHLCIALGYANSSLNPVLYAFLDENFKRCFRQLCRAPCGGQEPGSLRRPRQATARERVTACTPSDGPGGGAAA

[5] = test system: Mus musculus; experiment: Analgesic activity in C57BL6 mouse assessed as effect on thermal stimulus-induced tail-flick latency at 80 umol/kg, iv measured after 60 mins relative to control; type: functional
Summary of the method: (§3)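 Tail-flick test after intravenous injection. Latencies recorded at time points from 5 to 120 min post-dose and converted to % maximal possible effect (%MPE). Groups of n=6–8 animals, compared against a morphine-treated group.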

[6] = test system: Mus musculus; experiment: Analgesic activity in C57BL6 mouse assessed as effect on thermal stimulus-induced paw withdrawal latency at 80 umol/kg, iv measured after 30 mins by plantar test relative to control; type: functional; summary of the method: as §1
[7] = biological target: T2, Delta-type opioid receptor; experiment: Displacement of [3H]DELT2 from DOR in rat brain homogenate measured after 60 mins by microbeta scintillation counting analysis; type: tissue-based
[8] = test system: Mus musculus; experiment: Analgesic activity in C57BL6 mouse assessed as effect on thermal stimulus-induced tail-flick latency at 80 umol/kg, iv measured up to 30 mins relative to control; type: functional; summary of the method: as §3
[9] = test system: Mus musculus; experiment: Analgesic activity in C57BL6 mouse assessed as effect on thermal stimulus-induced tail-flick latency at 80 umol/kg, iv measured after 120 mins relative to control; type: functional; summary of the method: as §3
[10] = biological target: Substance-P receptor (Rattus norvegicus, UniProt P14600); experiment: Displacement of [Leu-3,4,5-3H(N)]-Substance P from NK1 receptor in rat brain homogenate measured after 60 mins by microbeta scintillation counting analysis; type: tissue-based
Substance-P receptor, sequence (P14600 whole entry): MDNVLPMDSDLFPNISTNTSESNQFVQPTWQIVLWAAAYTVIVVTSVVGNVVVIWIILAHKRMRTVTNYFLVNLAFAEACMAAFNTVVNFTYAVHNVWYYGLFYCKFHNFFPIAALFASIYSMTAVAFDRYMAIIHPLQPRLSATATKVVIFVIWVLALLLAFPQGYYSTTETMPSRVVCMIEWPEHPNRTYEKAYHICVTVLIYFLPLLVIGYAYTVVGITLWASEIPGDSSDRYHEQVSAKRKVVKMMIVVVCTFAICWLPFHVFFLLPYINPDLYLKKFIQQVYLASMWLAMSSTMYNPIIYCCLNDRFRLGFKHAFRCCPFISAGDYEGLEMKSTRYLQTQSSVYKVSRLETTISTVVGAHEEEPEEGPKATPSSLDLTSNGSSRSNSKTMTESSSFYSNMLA

[11] = biological target: T1, Mu-type opioid receptor; experiment: Displacement of [3H]DAMGO from MOR in rat brain homogenate measured after 60 mins by microbeta scintillation counting analysis; type: tissue-based
[12] = test system: Rattus norvegicus; experiment: Analgesic activity in Wistar rat assessed as effect on thermal stimulus-induced tail-flick latency at 2 nmol/kg administered intrathecally measured after 15 mins relative to control; type: functional; summary of the method: as §2
[13] = test system: Mus musculus; experiment: Analgesic activity in C57BL6 mouse assessed as effect on thermal stimulus-induced tail-flick latency at 20 to 80 umol/kg, iv measured after 5 mins; type: functional; summary of the method: as §3

## CN1CC[C@]23c4c5ccc(O)c4O[C@H]2[C@@H](O)C=C[C@H]3[C@H]1C5
[1]
  Activity: Active
[2]
  Activity: Active

## C[C@@H](NC(=O)[C@@H](N)Cc1ccc(O)cc1)C(=O)NCC(=O)N[C@@H](Cc1ccccc1)C(=O)NNC(=O)[C@@H](N)Cc1ccccc1
[3]
  IC50: 0.74 nM
[4]
  IC50: 15 nM

## C[C@@H](NC(=O)[C@@H](N)Cc1ccc(O)cc1)C(=O)NCC(=O)N[C@@H](Cc1ccccc1)C(=O)NN
[3]
  IC50: 4.7 nM
[4]
  IC50: 230 nM

## C[C@@H](NC(=O)[C@@H](N)Cc1ccc(O)cc1)C(=O)NCC(=O)N[C@@H](Cc1ccccc1)C(=O)N/N=C/c1cc(C(F)(F)F)cc(C(F)(F)F)c1.O=C(O)C(F)(F)F
[5]
  MPE: 69.84%
[6]
  MPE: 75.41%
[7]
  IC50: 74.2 nM
[8]
  MPE: 94.26%
[9]
  MPE: 16.84%
[10]
  IC50: 4.24 nM
[11]
  IC50: 12.7 nM
[12]
  MPE: 80.31%
[13]
  MPE: 84.81%
